Data: ChEMBL document CHEMBL1140738, “New trisubstituted 1,2,4-triazole derivatives as potent ghrelin receptor antagonists. 3. Synthesis and pharmacological in vitro and in vivo evaluations” (J Med Chem, 2008)
Where a SMILES comes first, the peptide text is derived from it. [ ]: non-standard residue; d: D form. dTrp(2-Me) = Cc1[nH]c2ccccc2c1C[C@@H](N)C(=O)O

Experiments:
[1] = biological target: T1, Growth hormone secretagogue receptor type 1 (Homo sapiens, UniProt Q92847); experiment: Displacement of 125I]-His9-ghrelin from human GHSR1a expressed in LLCPK1 cells; format: cell-based, LLC-PK1
Summary of the method: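 Competition binding with membranes from LLC PK-1 cells transiently transfected with human GHS-R1a, incubated with 125I-His9-ghrelin and increasing concentrations of compound.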

[2] = biological target: T1, Growth hormone secretagogue receptor type 1; experiment: Agonist activity at GHSR1a expressed in CHO cells assessed as accumulation of intracellular calcium level; format: functional, cell-based
Summary of the method: (§1)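 CHO cells transiently expressing GHS-R1a; intracellular Ca2+ accumulation read as fluorescence output. Increasing agonist concentrations were tested for dose-response; single-point activation at 10^-5 M is expressed as percent of the maximal response to ghrelin at 10^-7 M (100%).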

[3] = biological target: T1, Growth hormone secretagogue receptor type 1; experiment: Agonist activity at GHSR1a expressed in CHO cells assessed as accumulation of intracellular calcium level at 10 uM relative to ghrelin; format: functional, cell-based; summary of the method: as §1
[4] = biological target: T1, Growth hormone secretagogue receptor type 1; experiment: Antagonist activity at GHSR1a expressed in CHO cells assessed as inhibition of ghrelin induced accumulation of intracellular calcium; format: functional, cell-based
Summary of the method: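 Antagonism measured in CHO cells transiently transfected with GHS-R1a: ghrelin dose-response curves of [Ca2+]i accumulation (fluorescence) run in the presence of various concentrations of test compound.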

Rattus norvegicus [5] = experiment: Effect on growth hormone secretion in infant rat at 80 ug/kg, sc at 160 ug/kg, sc in presence of hexarelin; format: functional
Summary of the method: (§2)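 Infant rats given sc injection of compound at 160 µg/kg and/or hexarelin at 80 µg/kg; plasma rat GH measured (ng/mL).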

Rattus norvegicus [6] = experiment: Effect on growth hormone secretion at 160 ug/kg, sc; format: functional; summary of the method: as §2
Rattus norvegicus [7] = experiment: Effect on growth hormone secretion in infant rat at 80 ug/kg, sc; format: functional; summary of the method: as §2
Rattus norvegicus [8] = experiment: Effect on food intake per 100 gm of body weight in rat at 80 ug/kg, sc after 2 hrs; format: functional
Summary of the method: (§3)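 Rats dosed subcutaneously with compound (160 µg/kg alone, or graded 20, 80, 160, 320 µg/kg) with or without hexarelin 80 µg/kg sc. Cumulative food intake at 2 and 6 h expressed as g food per 100 g body weight; % variation versus hexarelin at 6 h = 100 × (compound+hexarelin − hexarelin)/hexarelin.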

Rattus norvegicus [9] = experiment: Effect on food intake per 100 gm of body weight in rat at 80 ug/kg, sc after 6 hrs; format: functional; summary of the method: as §3
Rattus norvegicus [10] = experiment: Inhibition of hexarelin induced food intake per 100 gm of body weight in rat at 320 ug/kg, sc after 6 hrs; format: functional; summary of the method: as §3
Rattus norvegicus [11] = experiment: Inhibition of hexarelin induced food intake per 100 gm of body weight in rat at 20 ug/kg, sc after 2 hrs; format: functional; summary of the method: as §3
Rattus norvegicus [12] = experiment: Inhibition of hexarelin induced food intake per 100 gm of body weight in rat at 20 ug/kg, sc after 6 hrs; format: functional; summary of the method: as §3
Rattus norvegicus [13] = experiment: Inhibition of hexarelin induced food intake per 100 gm of body weight in rat at 80 ug/kg, sc after 2 hrs; format: functional; summary of the method: as §3
Rattus norvegicus [14] = experiment: Inhibition of hexarelin induced food intake per 100 gm of body weight in rat at 80 ug/kg, sc after 6 hrs; format: functional; summary of the method: as §3
Rattus norvegicus [15] = experiment: Inhibition of hexarelin induced food intake per 100 gm of body weight in rat at 160 ug/kg, sc after 2 hrs; format: functional; summary of the method: as §3
Rattus norvegicus [16] = experiment: Inhibition of hexarelin induced food intake per 100 gm of body weight in rat at 160 ug/kg, sc after 6 hrs; format: functional; summary of the method: as §3
Rattus norvegicus [17] = experiment: Inhibition of hexarelin induced food intake per 100 gm of body weight in rat at 320 ug/kg, sc after 2 hrs; format: functional; summary of the method: as §3

T1 sequence (Q92847 whole entry): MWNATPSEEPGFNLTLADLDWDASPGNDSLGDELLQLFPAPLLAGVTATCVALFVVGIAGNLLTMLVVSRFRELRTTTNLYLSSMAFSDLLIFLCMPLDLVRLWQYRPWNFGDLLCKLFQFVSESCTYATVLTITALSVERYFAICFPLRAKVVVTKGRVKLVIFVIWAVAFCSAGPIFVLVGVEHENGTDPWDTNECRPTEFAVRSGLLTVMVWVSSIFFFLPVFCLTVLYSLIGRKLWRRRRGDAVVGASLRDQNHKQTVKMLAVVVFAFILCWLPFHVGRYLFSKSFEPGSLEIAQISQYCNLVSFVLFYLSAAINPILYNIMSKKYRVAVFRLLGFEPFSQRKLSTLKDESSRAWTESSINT

SMILES: COc1ccc(Cn2c(CCc3c[nH]c4ccccc34)nnc2[C@@H](Cc2c[nH]c3ccccc23)NC(=O)C2CCNCC2)cc1
- IC50 [1]: 0.6 nM
- EC50 [2]: 1.6 nM

SMILES: COc1ccc(Cn2c(CCc3c[nH]c4ccccc34)nnc2[C@@H](Cc2c[nH]c3ccccc23)NC(=O)Cc2ccncc2)cc1
- IC50 [1]: 76 nM
- Activity [3]: 3%
- Kb [4]: 10 nM

SMILES: COc1ccc(Cn2c(CCc3ccccc3)nnc2[C@@H](Cc2c[nH]c3ccccc23)NC(=O)CCc2cccnc2)cc1
- IC50 [1]: 177 nM
- Activity [3]: 5%

SMILES: COc1ccc(Cn2c(CCc3c[nH]c4ccccc34)nnc2[C@@H](Cc2c[nH]c3ccccc23)NC(=O)c2ccccn2)c(OC)c1
- IC50 [1]: 1.8 nM
- Activity [3]: 0%
- Kb [4]: 19 nM

SMILES: COc1ccc(Cn2c(CCc3c[nH]c4ccccc34)nnc2[C@@H](Cc2c[nH]c3ccccc23)NC(=O)Cc2ccccn2)c(OC)c1
- IC50 [1]: 34 nM
- Activity [3]: 0%
- Kb [4]: 14 nM

SMILES: CCc1ccc(-n2c(CCc3c[nH]c4ccccc34)nnc2[C@@H](Cc2c[nH]c3ccccc23)NC(=O)c2ccccn2)cc1
- IC50 [1]: 49 nM
- Activity [3]: 0%
- Kb [4]: 129 nM

SMILES: O=C(Cc1ccccn1)N[C@H](Cc1c[nH]c2ccccc12)c1nnc(CCc2c[nH]c3ccccc23)n1Cc1ccccc1
- IC50 [1]: 61 nM
- Activity [3]: 4%
- Kb [4]: 41 nM

SMILES: CCc1ccc(Cn2c(CCc3ccccc3)nnc2[C@@H](Cc2c[nH]c3ccccc23)NC(=O)Cc2cccnc2)cc1
- IC50 [1]: 480 nM
- Activity [3]: 3%

SMILES: COc1ccc(-n2c(CCc3ccccc3)nnc2[C@@H](Cc2c[nH]c3ccccc23)NC(=O)c2cnccn2)c(OC)c1
- IC50 [1]: 300 nM
- Activity [3]: 1%

SMILES: COc1ccc(Cn2c(CCc3c[nH]c4ccccc34)nnc2[C@@H](Cc2c[nH]c3ccccc23)NC(=O)c2ccccn2)cc1
- IC50 [1]: 1.9 nM
- Activity [3]: 0%
- Kb [4]: 102 nM

SMILES: O=C(N[C@H](Cc1c[nH]c2ccccc12)c1nnc(CCc2ccccc2)n1-c1ccccc1)c1ccccn1
- IC50 [1]: 105 nM
- Activity [3]: 0%

SMILES: COc1ccc(Cn2c(CCc3ccccc3)nnc2[C@@H](Cc2c[nH]c3ccccc23)NC(=O)c2ccccc2)c(OC)c1
- IC50 [1]: 11.8 nM
- Activity [3]: 31%
- EC50 [2]: 16 nM

SMILES: COc1ccc(Cn2c(CCc3ccccc3)nnc2[C@@H](Cc2c[nH]c3ccccc23)NC(=O)C(C)(C)N)cc1
- Activity (Rattus norvegicus [5]): 220.52 ng/mL
- Activity (Rattus norvegicus [6]): 5.28 ng/mL
- IC50 [1]: 11 nM
- Activity [3]: 0%
- Kb [4]: 5 nM

SMILES: COc1ccc(Cn2c(CCc3ccccc3)nnc2[C@@H](Cc2c[nH]c3ccccc23)NCc2ccccc2)c(OC)c1
- IC50 [1]: > 1000 nM
- Activity [3]: 20%

SMILES: COc1ccc(Cn2c(CCc3ccccc3)nnc2[C@@H](Cc2c[nH]c3ccccc23)NC(=O)C(C)(C)N)c(OC)c1
- IC50 [1]: 60 nM
- Activity [3]: 0%
- Kb [4]: 17 nM

SMILES: CCc1ccc(Cn2c(CCc3ccccc3)nnc2[C@@H](Cc2c[nH]c3ccccc23)NC(=O)Cc2ccccn2)cc1
- IC50 [1]: 51 nM
- Activity [3]: 0%
- Kb [4]: 124 nM

SMILES: CCc1ccc(Cn2c(CCc3ccccc3)nnc2[C@@H](Cc2c[nH]c3ccccc23)NC(=O)c2ccccn2)cc1
- IC50 [1]: 67 nM
- Activity [3]: 0%
- Kb [4]: 513 nM

SMILES: O=C(N[C@H](Cc1c[nH]c2ccccc12)c1nnc(CCc2c[nH]c3ccccc23)n1-c1ccccc1)c1ccccn1
- IC50 [1]: 160 nM
- Activity [3]: 0%

SMILES: COc1ccc(Cn2c(CCc3ccccc3)nnc2[C@@H](Cc2c[nH]c3ccccc23)NC(=O)Cc2cccnc2)cc1
- IC50 [1]: 29 nM
- Activity [3]: 3%
- Kb [4]: 93 nM

SMILES: Cc1[nH]c2ccccc2c1C[C@@H](NC(=O)[C@@H](N)Cc1c[nH]cn1)C(=O)N[C@@H](C)C(=O)N[C@@H](Cc1c[nH]c2ccccc12)C(=O)N[C@H](Cc1ccccc1)C(=O)N[C@@H](CCCCN)C(N)=O [EXAMORELIN] (H-H[dTrp(2-Me)]AW[dF]K-NH2)
- Activity (Rattus norvegicus [7]): 253.82 ng/mL
- Activity (Rattus norvegicus [8]): 1.06 g
- Activity (Rattus norvegicus [9]): 1.45 g

SMILES: CCc1ccc(Cn2c(CCc3ccccc3)nnc2[C@@H](Cc2c[nH]c3ccccc23)NC(=O)c2ccncc2)cc1
- IC50 [1]: > 1000 nM
- Activity [3]: 0%

SMILES: COc1ccc(Cn2c(CCc3c[nH]c4ccccc34)nnc2[C@@H](Cc2c[nH]c3ccccc23)NC(=O)c2cnccn2)c(OC)c1
- Activity (Rattus norvegicus [10]): 0.21 g
- Activity (Rattus norvegicus [5]): 173.61 ng/mL
- Activity (Rattus norvegicus [6]): 15.32 ng/mL
- IC50 [1]: 18.5 nM
- Activity [3]: 0%
- Kb [4]: 97 nM
- Activity (Rattus norvegicus [11]): 0.66 g
- Activity (Rattus norvegicus [12]): 0.66 g
- inhibition in vivo at 0.02 mg/kg (Rattus norvegicus [12]; Rattus norvegicus, sc, 6 h): 47%
- Activity (Rattus norvegicus [13]): 0.23 g
- Activity (Rattus norvegicus [14]): 0.23 g
- Activity (Rattus norvegicus [15]): 0.29 g
- Activity (Rattus norvegicus [16]): 0.31 g
- Activity (Rattus norvegicus [17]): 0.2 g

SMILES: O=C(Cc1ccccn1)N[C@H](Cc1c[nH]c2ccccc12)c1nnc(CCc2ccccc2)n1-c1ccccc1
- IC50 [1]: 700 nM
- Activity [3]: 0%

SMILES: COc1ccc(Cn2c(CCc3ccccc3)nnc2[C@@H](Cc2c[nH]c3ccccc23)NC(=O)c2ccccn2)cc1
- IC50 [1]: 0.7 nM
- Activity [3]: 0%
- Kb [4]: 12 nM

SMILES: COc1ccc(Cn2c(CCc3c[nH]c4ccccc34)nnc2[C@@H](Cc2c[nH]c3ccccc23)NC(=O)[C@H]2CCCC[C@H]2N)c(OC)c1
- IC50 [1]: 140 nM
- Activity [3]: 4%
- Kb [4]: 140 nM

SMILES: COc1ccc(Cn2c(CCc3ccccc3)nnc2[C@@H](Cc2c[nH]c3ccccc23)NC(=O)Cc2ccncc2)cc1
- IC50 [1]: 270 nM
- Activity [3]: 6%

SMILES: CCc1ccc(-n2c(CCc3c[nH]c4ccccc34)nnc2[C@@H](Cc2c[nH]c3ccccc23)NC(=O)Cc2ccccn2)cc1
- IC50 [1]: 96 nM
- Activity [3]: 0%
- Kb [4]: 34 nM

SMILES: COc1ccc(Cn2c(CCc3ccccc3)nnc2[C@@H](Cc2c[nH]c3ccccc23)NC(=O)c2ccncc2)c(OC)c1
- IC50 [1]: 58 nM
- Activity [3]: 0%
- Kb [4]: 93 nM

SMILES: CCc1ccc(Cn2c(CCc3ccccc3)nnc2[C@@H](Cc2c[nH]c3ccccc23)NC(=O)c2cnccn2)cc1
- IC50 [1]: 89 nM
- Activity [3]: 0%
- Kb [4]: 76 nM

SMILES: COc1ccc(Cn2c(CCc3ccccc3)nnc2[C@@H](Cc2c[nH]c3ccccc23)NC(=O)Cc2ccccn2)cc1
- IC50 [1]: 3 nM
- Activity [3]: 6%
- Kb [4]: 6 nM

SMILES: COc1ccc(-n2c(CCc3ccccc3)nnc2[C@@H](Cc2c[nH]c3ccccc23)NC(=O)c2ccccn2)c(OC)c1
- IC50 [1]: 33 nM
- Activity [3]: 0%
- Kb [4]: 65 nM

SMILES: COc1ccc(Cn2c(CCc3c[nH]c4ccccc34)nnc2[C@@H](Cc2c[nH]c3ccccc23)NC(=O)C(C)(C)N)c(OC)c1
- IC50 [1]: 108 nM
- Activity [3]: 0%
- Kb [4]: 14 nM

SMILES: COc1ccc(Cn2c(CCc3ccccc3)nnc2[C@@H](Cc2c[nH]c3ccccc23)NC(=O)c2ccncc2)cc1
- IC50 [1]: 220 nM
- Activity [3]: 0%
